Laboratory results from ChEMBL document CHEMBL1157165, “Design and synthesis of dual inhibitors of HIV reverse transcriptase and integrase: introducing a diketoacid functionality into delavirdine” (Bioorg Med Chem, 2008).

Legend:
[1] = tested on: Human immunodeficiency virus 1; assay: Antiviral activity against HIV1 by cell-based assay; assay type: functional, organism-based
Procedure, shortened: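 Cytoprotection assay: CEM-SS cells or human PBMCs mixed with HIV-1 strain IIIB or RF in presence of compound, 6 days. Virus pre-titered to give 70–95% loss of viability in virus-control wells; cell, toxicity and colorimetric controls included. Viability by MTS or XTT dye reduction; EC50 = concentration inhibiting virus replication by 50%.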

[2] = Inhibition of HIV integrase expressed in Escherichia coli BL21; design: species or system Human immunodeficiency virus
Procedure, shortened: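 IN made in E. coli BL21(DE3) by IPTG induction. 600 nM IN stock in 10 mM HEPES pH 7.5, 10 mM MnCl2, 1 mM DTT, 10% glycerol, BSA, Brij-35, preincubated with compound or DMSO 10 min at room temperature. Reaction started with annealed 5'-biotin/3'-cy5 duplex (50 nM stock), 2 h at 37 °C. Product captured on streptavidin plate, washed with NaOH denaturing buffer, eluted in formamide, fluorescence read.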

[3] = Inhibition of HIV reverse transcriptase; design: species or system Human immunodeficiency virus
Procedure, shortened: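 Scintillation proximity assay: beads carry a biotin-linked poly(A) template with oligo(T) primer. Reaction incubated 3 h at 37 °C, stopped with stop buffer, counted 1 min per sample on a beta counter; IC50 reported.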

| EC50 [1] [µM] | IC50 [2] [µM] | IC50 [3] [µM] | SMILES |
| --- | --- | --- | --- |
| > 10 | > 100 | > 100 | CC(C)Nc1cccnc1N1CCN(C(=O)c2[nH]c3c(C(=O)/C=C(\O)C(=O)O)cccc3c2Cl)CC1 |
| 0.79 | 3.9 | 0.12 | CC(C)Nc1cccnc1N1CCN(C(=O)c2[nH]c3ccc(C(=O)/C=C(\O)C(=O)O)cc3c2Br)CC1 |
| > 10 | 75 | > 100 | CC(C)Nc1cccnc1N1CCN(C(=O)c2[nH]c3c(C(=O)/C=C(\O)C(=O)O)cccc3c2Br)CC1 |
| > 10 | > 100 | > 100 | CC(C)Nc1cccnc1N1CCN(C(=O)c2cc3cccc(C(=O)/C=C(\O)C(=O)O)c3[nH]2)CC1 |
| 0.021 | > 100 | 0.036 | CC(C)Nc1cccnc1N1CCN(C(=O)c2cc3cc(NS(C)(=O)=O)ccc3[nH]2)CC1 [DELAVIRDINE] |
| 0.52 | 11 | 0.0059 | CC(C)Nc1cccnc1N1CCN(C(=O)c2cc3cc(C(=O)/C=C(\O)C(=O)O)ccc3[nH]2)CC1 |
| 0.98 | 4.7 | 1.1 | CC(C)Nc1cccnc1N1CCN(C(=O)c2[nH]c3ccc(C(=O)/C=C(\O)C(=O)O)cc3c2Cl)CC1 |
